Measured values as given in ChEMBL document CHEMBL4808175 (J Med Chem, 2021).
Each block holds one compound with its values, some of them ahead of it.

Key:
[1] = target: T1, cGMP-specific 3',5'-cyclic phosphodiesterase (Homo sapiens, UniProt O76074); test: Inhibition of recombinant full length GST-tagged PDE5A1 (unknown origin) expressed in baculovirus infected Sf9 insect cells using TAMRA-cGMP as substrate incubated for 1.5 hrs by IMAP-FP assay
[2] = target: T2, Dual specificity calcium/calmodulin-dependent 3',5'-cyclic nucleotide phosphodiesterase 1A (Homo sapiens, UniProt P54750); test: Inhibition of recombinant full length GST-tagged PDE1A (unknown origin) expressed in baculovirus infected Sf9 insect cells using TAMRA-cGMP as substrate incubated for 1.5 hrs by IMAP-FP assay
Outline: (§1)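 PDE enzymes incubated with compound or vehicle and 50 nM TAMRA-cGMP or FAM-cAMP substrate for 1.5 h at 30 °C. Activity read by IMAP fluorescence polarization. IC50 from 10 concentrations, at least two replicates each, fitted by four-parameter logistic. Dose–response repeated at least twice; mean of at least two experiments.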

Homo sapiens [3] = organism: Homo sapiens; test: (§2) Selectivity ratio of IC50 for recombinant GST-tagged full length PDE11A4 (unknown origin) expressed in baculovirus infected Sf9 insect cells to IC50 for recombinant full length GST-tagged PDE5A1 (unknown origin) expressed in baculovirus infected Sf9 insect cells using TAMRA-cGMP as substrate incubated for 1.5 hrs by IMAP-FP assay using TAMRA-cGMP as substrate incubated for 1.5 hrs by IMAP-FP assay
[4] = target: T3, cGMP-inhibited 3',5'-cyclic phosphodiesterase 3A (Homo sapiens, UniProt Q14432); test: Inhibition of recombinant GST-tagged PDE3A (669 to end residues) (unknown origin) expressed in baculovirus infected Sf9 insect cells using FAM-cAMP as substrate incubated for 1.5 hrs by IMAP-FP assay; outline: as §1
[5] = target: T4, cAMP and cAMP-inhibited cGMP 3',5'-cyclic phosphodiesterase 10A (Homo sapiens, UniProt Q9Y233); test: Inhibition of recombinant GST-tagged full length PDE10A2 (unknown origin) expressed in baculovirus infected Sf9 insect cells using FAM-cAMP as substrate incubated for 1.5 hrs by IMAP-FP assay; outline: as §1
[6] = target: High affinity cAMP-specific and IBMX-insensitive 3',5'-cyclic phosphodiesterase 8A (Homo sapiens, UniProt O60658); test: Inhibition of recombinant GST-tagged full length PDE8A1 (unknown origin) expressed in baculovirus infected Sf9 insect cells using FAM-cAMP as substrate incubated for 1.5 hrs by IMAP-FP assay; outline: as §1
[7] = target: T5, cGMP-dependent 3',5'-cyclic phosphodiesterase (Homo sapiens, UniProt O00408); test: Inhibition of recombinant full length GST-tagged PDE2A (unknown origin) expressed in baculovirus infected Sf9 insect cells using FAM-cAMP as substrate incubated for 1.5 hrs by IMAP-FP assay; outline: as §1
[8] = target: T3, cGMP-inhibited 3',5'-cyclic phosphodiesterase 3A; test: Inhibition of recombinant GST-tagged PDE3A (669 to end residues) (unknown origin) expressed in baculovirus infected Sf9 insect cells using TAMRA-cGMP as substrate incubated for 1.5 hrs by IMAP-FP assay; outline: as §1
[9] = target: T4, cAMP and cAMP-inhibited cGMP 3',5'-cyclic phosphodiesterase 10A; test: Inhibition of recombinant GST-tagged full length PDE10A2 (unknown origin) expressed in baculovirus infected Sf9 insect cells using TAMRA-cGMP as substrate incubated for 1.5 hrs by IMAP-FP assay; outline: as §1
[10] = target: T6, Dual 3',5'-cyclic-AMP and -GMP phosphodiesterase 11A (Homo sapiens, UniProt Q9HCR9); test: Inhibition of recombinant GST-tagged full length PDE11A4 (unknown origin) expressed in baculovirus infected Sf9 insect cells using TAMRA-cGMP as substrate incubated for 1.5 hrs by IMAP-FP assay; outline: as §1
[11] = target: T6, Dual 3',5'-cyclic-AMP and -GMP phosphodiesterase 11A; test: Inhibition of recombinant GST-tagged full length PDE11A4 (unknown origin) expressed in baculovirus infected Sf9 insect cells using FAM-cAMP as substrate incubated for 1.5 hrs by IMAP-FP assay; outline: as §1
[12] = target: High affinity 3',5'-cyclic-AMP phosphodiesterase 7A (Homo sapiens, UniProt Q13946); test: Inhibition of recombinant GST-tagged PDE7A (122 to end residues) (unknown origin) expressed in baculovirus infected Sf9 insect cells using FAM-cAMP as substrate incubated for 1.5 hrs by IMAP-FP assay; outline: as §1
[13] = target: T5, cGMP-dependent 3',5'-cyclic phosphodiesterase; test: Inhibition of recombinant full length GST-tagged PDE2A (unknown origin) expressed in baculovirus infected Sf9 insect cells using TAMRA-cGMP as substrate incubated for 1.5 hrs by IMAP-FP assay; outline: as §1
[14] = target: High affinity cGMP-specific 3',5'-cyclic phosphodiesterase 9A (Homo sapiens, UniProt O76083); test: Inhibition of recombinant GST-tagged full length PDE9A2 (unknown origin) expressed in baculovirus infected Sf9 insect cells using substrate incubated for 1.5 hrs by IMAP-FP assay
[15] = target: T2, Dual specificity calcium/calmodulin-dependent 3',5'-cyclic nucleotide phosphodiesterase 1A; test: Inhibition of recombinant full length GST-tagged PDE1A (unknown origin) expressed in baculovirus infected Sf9 insect cells using FAM-cAMP as substrate incubated for 1.5 hrs by IMAP-FP assay; outline: as §1
[16] = target: Cone cGMP-specific 3',5'-cyclic phosphodiesterase subunit alpha' (Homo sapiens, UniProt P51160); test: Inhibition of recombinant full length GST-tagged PDE6C (unknown origin) expressed in baculovirus infected Sf9 insect cells using TAMRA-cGMP as substrate incubated for 1.5 hrs by IMAP-FP assay; outline: as §1
Homo sapiens [17] = organism: Homo sapiens; test: as §2, with “recombinant” for “recombinant GST-tagged”, “GST-tagged PDE6C” for “PDE11A4”
[18] = target: 3',5'-cyclic-AMP phosphodiesterase 4B (Homo sapiens, UniProt Q07343); test: Inhibition of recombinant full length GST-tagged PDE4B2 (unknown origin) expressed in baculovirus infected Sf9 insect cells using FAM-cAMP as substrate incubated for 1.5 hrs by IMAP-FP assay; outline: as §1
[19] = target: T1, cGMP-specific 3',5'-cyclic phosphodiesterase; test: Inhibition of PDE5A in HEK293 cells stably transfected with cGMP biosensor assessed as increase in SNP-induced intracellular cGMP level measured after 90 mins by luminescence assay; type: cell-based
in vitro = settings: human, microsomes

T3 sequence (Q14432 whole entry): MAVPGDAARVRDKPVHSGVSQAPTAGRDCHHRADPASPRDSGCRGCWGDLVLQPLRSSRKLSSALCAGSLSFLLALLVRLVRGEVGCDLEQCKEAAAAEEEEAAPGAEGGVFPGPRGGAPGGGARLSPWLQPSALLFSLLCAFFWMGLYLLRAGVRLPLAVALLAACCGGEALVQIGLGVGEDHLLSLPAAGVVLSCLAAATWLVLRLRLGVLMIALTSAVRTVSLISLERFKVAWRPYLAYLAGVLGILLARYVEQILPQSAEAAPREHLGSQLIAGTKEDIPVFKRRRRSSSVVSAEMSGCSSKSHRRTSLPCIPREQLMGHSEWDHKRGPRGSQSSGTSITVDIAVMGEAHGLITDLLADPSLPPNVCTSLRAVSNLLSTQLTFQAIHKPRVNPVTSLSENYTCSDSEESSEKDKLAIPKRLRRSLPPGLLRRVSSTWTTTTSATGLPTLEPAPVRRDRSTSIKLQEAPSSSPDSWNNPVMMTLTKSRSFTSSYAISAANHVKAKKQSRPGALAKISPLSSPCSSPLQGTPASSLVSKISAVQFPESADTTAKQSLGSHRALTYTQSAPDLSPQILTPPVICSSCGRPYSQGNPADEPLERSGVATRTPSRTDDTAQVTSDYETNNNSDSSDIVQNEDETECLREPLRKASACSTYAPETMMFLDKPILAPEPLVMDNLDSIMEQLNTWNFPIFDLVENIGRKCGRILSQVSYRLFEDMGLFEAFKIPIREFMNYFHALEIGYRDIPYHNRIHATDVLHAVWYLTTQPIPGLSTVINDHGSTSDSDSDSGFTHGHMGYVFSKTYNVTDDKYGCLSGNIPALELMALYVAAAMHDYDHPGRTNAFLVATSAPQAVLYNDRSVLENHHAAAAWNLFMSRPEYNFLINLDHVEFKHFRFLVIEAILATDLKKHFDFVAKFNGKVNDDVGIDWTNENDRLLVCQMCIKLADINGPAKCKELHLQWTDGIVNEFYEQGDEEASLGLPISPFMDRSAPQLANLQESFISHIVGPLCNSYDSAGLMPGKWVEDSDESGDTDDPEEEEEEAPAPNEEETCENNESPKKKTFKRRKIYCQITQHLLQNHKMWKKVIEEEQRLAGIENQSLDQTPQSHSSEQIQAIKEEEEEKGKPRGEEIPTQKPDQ
T5 sequence (O00408 whole entry): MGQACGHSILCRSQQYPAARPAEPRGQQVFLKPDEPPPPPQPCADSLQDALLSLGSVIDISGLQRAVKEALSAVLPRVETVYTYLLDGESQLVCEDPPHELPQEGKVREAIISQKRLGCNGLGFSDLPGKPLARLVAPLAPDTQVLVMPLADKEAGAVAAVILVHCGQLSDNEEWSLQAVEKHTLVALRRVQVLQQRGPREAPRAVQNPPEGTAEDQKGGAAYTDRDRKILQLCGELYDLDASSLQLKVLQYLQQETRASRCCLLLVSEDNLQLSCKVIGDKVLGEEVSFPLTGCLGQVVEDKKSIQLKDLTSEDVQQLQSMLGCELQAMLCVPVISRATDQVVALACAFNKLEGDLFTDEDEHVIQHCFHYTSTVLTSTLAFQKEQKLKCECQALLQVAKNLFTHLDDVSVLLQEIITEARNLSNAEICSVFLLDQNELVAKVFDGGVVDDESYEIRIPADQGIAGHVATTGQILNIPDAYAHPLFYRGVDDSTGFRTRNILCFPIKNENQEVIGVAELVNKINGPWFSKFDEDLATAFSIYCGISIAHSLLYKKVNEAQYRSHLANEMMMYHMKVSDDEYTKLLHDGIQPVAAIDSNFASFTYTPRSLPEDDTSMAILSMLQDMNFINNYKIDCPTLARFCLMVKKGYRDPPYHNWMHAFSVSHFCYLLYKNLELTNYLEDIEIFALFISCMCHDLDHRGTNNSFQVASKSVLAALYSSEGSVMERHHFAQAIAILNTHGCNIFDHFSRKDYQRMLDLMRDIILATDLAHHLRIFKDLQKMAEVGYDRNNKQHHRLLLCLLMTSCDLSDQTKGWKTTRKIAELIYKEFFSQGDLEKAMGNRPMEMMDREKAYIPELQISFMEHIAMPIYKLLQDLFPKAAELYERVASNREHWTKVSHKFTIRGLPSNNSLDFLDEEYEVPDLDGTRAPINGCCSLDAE
T2 sequence (P54750 whole entry): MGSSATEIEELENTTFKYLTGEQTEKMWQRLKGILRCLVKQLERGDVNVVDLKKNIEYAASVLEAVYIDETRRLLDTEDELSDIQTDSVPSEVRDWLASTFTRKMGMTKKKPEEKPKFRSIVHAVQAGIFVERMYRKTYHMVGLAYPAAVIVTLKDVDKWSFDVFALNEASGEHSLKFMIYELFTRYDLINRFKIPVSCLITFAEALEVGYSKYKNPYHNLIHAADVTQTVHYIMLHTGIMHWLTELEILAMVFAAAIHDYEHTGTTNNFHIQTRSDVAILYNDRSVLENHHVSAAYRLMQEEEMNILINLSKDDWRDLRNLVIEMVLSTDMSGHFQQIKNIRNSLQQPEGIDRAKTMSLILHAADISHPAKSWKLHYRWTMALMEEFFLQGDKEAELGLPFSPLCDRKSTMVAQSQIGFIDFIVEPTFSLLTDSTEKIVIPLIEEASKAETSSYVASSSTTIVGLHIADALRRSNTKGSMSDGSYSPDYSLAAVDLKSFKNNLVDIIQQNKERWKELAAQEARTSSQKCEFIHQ
T4 sequence (Q9Y233 whole entry): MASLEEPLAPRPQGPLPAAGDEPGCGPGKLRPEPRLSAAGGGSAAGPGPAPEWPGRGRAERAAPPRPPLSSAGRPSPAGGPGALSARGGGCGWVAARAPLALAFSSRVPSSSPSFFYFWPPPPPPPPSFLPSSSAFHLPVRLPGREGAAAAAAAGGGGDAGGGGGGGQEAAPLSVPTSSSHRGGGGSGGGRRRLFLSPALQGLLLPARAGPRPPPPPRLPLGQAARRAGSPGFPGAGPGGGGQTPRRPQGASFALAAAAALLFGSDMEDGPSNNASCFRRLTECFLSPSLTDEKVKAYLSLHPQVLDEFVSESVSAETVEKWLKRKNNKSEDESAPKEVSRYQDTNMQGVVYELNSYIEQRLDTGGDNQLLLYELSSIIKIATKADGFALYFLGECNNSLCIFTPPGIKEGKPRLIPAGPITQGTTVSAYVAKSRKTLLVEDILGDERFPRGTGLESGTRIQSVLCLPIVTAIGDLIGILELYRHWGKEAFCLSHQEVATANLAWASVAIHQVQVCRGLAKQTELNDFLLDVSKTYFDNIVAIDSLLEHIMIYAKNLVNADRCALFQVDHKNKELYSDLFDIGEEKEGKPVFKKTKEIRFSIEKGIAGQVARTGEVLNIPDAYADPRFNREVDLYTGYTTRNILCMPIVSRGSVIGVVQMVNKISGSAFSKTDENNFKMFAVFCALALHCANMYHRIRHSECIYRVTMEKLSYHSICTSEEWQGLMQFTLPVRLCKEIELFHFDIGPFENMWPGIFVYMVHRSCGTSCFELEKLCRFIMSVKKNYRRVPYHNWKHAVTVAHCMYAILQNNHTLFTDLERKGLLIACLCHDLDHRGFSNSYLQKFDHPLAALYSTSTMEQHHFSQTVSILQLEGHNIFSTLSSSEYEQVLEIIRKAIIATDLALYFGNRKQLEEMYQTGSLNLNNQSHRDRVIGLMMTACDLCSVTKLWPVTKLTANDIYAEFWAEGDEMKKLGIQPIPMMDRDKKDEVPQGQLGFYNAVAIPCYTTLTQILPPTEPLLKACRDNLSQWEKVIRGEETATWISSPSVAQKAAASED
T6 sequence (Q9HCR9 whole entry): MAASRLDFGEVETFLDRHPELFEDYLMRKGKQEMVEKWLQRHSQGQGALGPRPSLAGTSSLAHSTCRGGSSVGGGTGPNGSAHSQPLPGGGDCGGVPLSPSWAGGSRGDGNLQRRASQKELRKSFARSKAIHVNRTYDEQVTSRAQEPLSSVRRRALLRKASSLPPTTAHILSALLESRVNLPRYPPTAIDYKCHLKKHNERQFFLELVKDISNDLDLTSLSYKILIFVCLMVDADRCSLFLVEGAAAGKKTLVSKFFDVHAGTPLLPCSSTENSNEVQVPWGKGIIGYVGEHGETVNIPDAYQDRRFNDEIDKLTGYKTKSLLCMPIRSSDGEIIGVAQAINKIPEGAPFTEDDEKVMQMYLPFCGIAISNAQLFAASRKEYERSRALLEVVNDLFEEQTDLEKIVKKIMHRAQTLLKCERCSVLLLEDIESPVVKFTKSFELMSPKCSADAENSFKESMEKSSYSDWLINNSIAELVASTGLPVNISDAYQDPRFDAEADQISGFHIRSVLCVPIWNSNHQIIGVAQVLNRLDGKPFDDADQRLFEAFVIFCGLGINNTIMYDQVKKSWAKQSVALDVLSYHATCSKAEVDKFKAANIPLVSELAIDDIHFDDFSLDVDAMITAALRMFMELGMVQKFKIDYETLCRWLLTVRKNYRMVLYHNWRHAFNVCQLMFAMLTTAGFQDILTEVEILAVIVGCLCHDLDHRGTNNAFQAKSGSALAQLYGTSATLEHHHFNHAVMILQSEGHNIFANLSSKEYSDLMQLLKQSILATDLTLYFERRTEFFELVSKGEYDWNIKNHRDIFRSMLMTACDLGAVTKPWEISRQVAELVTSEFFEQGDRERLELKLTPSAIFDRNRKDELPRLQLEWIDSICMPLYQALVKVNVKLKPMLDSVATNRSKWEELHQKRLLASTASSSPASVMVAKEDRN
Sequence of High affinity 3',5'-cyclic-AMP phosphodiesterase 7A (Q13946 whole entry): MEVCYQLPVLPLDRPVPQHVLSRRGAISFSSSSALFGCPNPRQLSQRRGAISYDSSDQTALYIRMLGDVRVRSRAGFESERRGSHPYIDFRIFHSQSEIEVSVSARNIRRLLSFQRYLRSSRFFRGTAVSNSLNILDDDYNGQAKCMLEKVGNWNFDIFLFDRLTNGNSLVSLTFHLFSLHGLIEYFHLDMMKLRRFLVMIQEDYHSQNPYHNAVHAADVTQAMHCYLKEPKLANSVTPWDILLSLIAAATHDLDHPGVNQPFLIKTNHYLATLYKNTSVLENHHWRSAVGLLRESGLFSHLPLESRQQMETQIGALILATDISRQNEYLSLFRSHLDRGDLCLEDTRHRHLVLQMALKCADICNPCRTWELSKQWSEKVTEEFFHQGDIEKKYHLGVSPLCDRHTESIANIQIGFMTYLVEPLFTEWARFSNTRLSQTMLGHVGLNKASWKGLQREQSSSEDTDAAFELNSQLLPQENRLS

Structure (SMILES): CCCCNC(=O)c1ccc(N2N=C(c3ccccc3)CC2c2ccc(OC)cc2)cc1 (stereo not drawn)
IC50 [1]: 410 nM

Structure (SMILES): CCCCNC(=O)c1ccc(N2N=C(c3ccccc3C)CC2c2ccc(OC)cc2)cc1 (stereo not drawn)
IC50 [1]: 280 nM

Structure (SMILES): COc1ccc(C2CC(c3ccccc3C)=NN2c2ccc(C(=O)NCCO)cc2)cc1 (stereo not drawn)
IC50 [2]: > 10 µM | Ratio IC50 (Homo sapiens [3]): 38.4 | IC50 [4]: > 10 µM | IC50 [5]: > 100 µM | IC50 [6]: > 10 µM | IC50 [7]: > 50 µM | IC50 [8]: > 10 µM | IC50 [9]: > 100 µM | IC50 [10]: 13 µM | IC50 [11]: 13 µM | IC50 [12]: > 10 µM | IC50 [13]: > 50 µM | IC50 [1]: 340 nM | IC50 [14]: > 10 µM | IC50 [15]: > 10 µM | IC50 [16]: > 10 µM | Ratio IC50 (Homo sapiens [17]): > 29 | IC50 [18]: > 10 µM

Structure (SMILES): COc1ccc(C2CC(C(C)(C)C)=NN2c2ccc(C(=O)N3CCN(C)CC3)cc2)cc1Cl (stereo not drawn)
IC50 [1]: 190 nM

Structure (SMILES): COc1cc(C2CC(C(C)(C)C)=NN2c2ccc(C(=O)O)cc2)ccc1F (stereo not drawn)
IC50 [1]: 10100 nM

Structure (SMILES): COc1ccc(C2CC(c3ccccc3O)=NN2c2ccc(C(=O)O)cc2)cc1 (racemic)
IC50 [1]: 330 nM

Structure (SMILES): COc1ccc(C2C3Cc4ccccc4C3=NN2c2ccc(C(=O)O)cc2)cc1 (stereo not drawn)
IC50 [1]: 1440 nM

Structure (SMILES): CCNC(=O)c1ccc(N2N=C(c3ccccc3)CC2c2ccc(OC)cc2)cc1 (stereo not drawn)
IC50 [1]: 600 nM

Structure (SMILES): COc1ccc(C2CC(c3ccccc3)=NN2c2ccc(C(=O)O)cc2)cc1F (stereo not drawn)
IC50 [1]: 1190 nM

Structure (SMILES): CC(C)NCC(O)COc1cccc2ccccc12 (stereo not drawn) [PROPRANOLOL]
half-life at 1 h, 1 µM (in vitro): > 60 min

Structure (SMILES): COc1ccc(C2CC(c3ccccc3C)=NN2c2ccc(C(=O)N3CCOCC3)cc2)cc1 (stereo not drawn)
IC50 [1]: 29 nM

Structure (SMILES): COc1ccc(C2CC(c3cccc(C)c3)=NN2c2ccc(C(=O)O)cc2)cc1 (stereo not drawn)
IC50 [1]: 1560 nM

Further compounds by falling IC50 [1], results first:

IC50 [1]: 10000 nM
Structure (SMILES): CC(C)(C)C1=NN(c2ccc(C(=O)O)cc2)C(c2ccc(OC(F)(F)F)cc2)C1 (stereo not drawn)

IC50 [1]: 1290 nM
Structure (SMILES): COc1cc(C2CC(C(C)(C)C)=NN2c2ccc(C(=O)N3CCN(C)CC3)cc2)ccc1F (stereo not drawn)

IC50 [1]: 590 nM
Structure (SMILES): COc1ccc(C2CC(C(C)(C)C)=NN2c2ccc(C(=O)O)cc2)cc1F (stereo not drawn)

IC50 [1]: 200 nM
Structure (SMILES): CCOc1c(F)cc(C2CC(C(C)(C)C)=NN2c2ccc(C(=O)O)cc2)cc1F (stereo not drawn)

IC50 [1]: 20 nM
Structure (SMILES): COc1ccc(C2CC(C(C)(C)C)=NN2c2ccc(C(=O)N3CCN(C)CC3)cc2)cc1F (stereo not drawn)

IC50 [2]: > 10 µM | EC50 [19]: 4.1 µM | IC50 [4]: > 10 µM | IC50 [5]: > 10 µM | IC50 [6]: > 10 µM | IC50 [7]: > 10 µM | IC50 [8]: > 10 µM | IC50 [9]: > 10 µM | IC50 [10]: > 10 µM | IC50 [11]: > 10 µM | IC50 [12]: > 10 µM | IC50 [13]: > 10 µM | IC50 [1]: 4 nM | IC50 [14]: > 10 µM | IC50 [15]: > 10 µM | IC50 [16]: > 10 µM | IC50 [18]: > 10 µM
Structure (SMILES): COc1ccc(C2CC(C(C)(C)C)=NN2c2ccc(C(=O)N3CCN(C)CC3)cc2)c(F)c1F (stereo not drawn)
Ratio IC50 (Homo sapiens [3]): > 2500 | Ratio IC50 (Homo sapiens [17]): > 2500
